Source: ChEMBL document CHEMBL4732138, “Evaluation of the Structure-Activity Relationship of Microtubule-Targeting 1,2,4-Triazolo[1,5-a]pyrimidines Identifies New Candidates for Neurodegenerative Tauopathies” (J Med Chem, 2021)
Calls of active or inactive are those of the source. The rule behind the calls is not given here.

What was measured:
[1] = Ratio of drug concentration in brain to plasma in CD-1 mouse at 5 mg/kg, ip administered as single cassette dosing and measured after 1 hr; format: ADME, organism-based; conditions: read-out: BPR
In short: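 Groups of three female CD-1 mice (2–3 months old) received one i.p. dose of 5 mg/kg in DMSO and were euthanized 1 h later. Brain hemispheres were sonicated in 10 mM ammonium acetate, pH 5.7 (50% w/v). Plasma came from blood collected in 0.5 M EDTA, spun 10 min at 4,500 × g, 4 °C. B/P is the ratio of brain to plasma compound concentration.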

Tubulin (Homo sapiens) [2] = biological target: T1, Tubulin (Homo sapiens) (UniProt P68371+Q9H4B7+P0DPH7+P68366+Q13509+Q71U36+P04350+Q3ZCM7+P07437+P68363+Q9BQE3+Q6PEY2+Q13885+Q9BVA1+Q9BUF5); assay: Stabilization of microtubules in human QBI293 cells assessed as fold change in alpha tubulin levels at 10 uM after 4 hrs by ELISA relative to DMSO; format: cell-based
In short: (§1)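 QBI293 cells were grown in DMEM with 10% FBS, 2 mM L-glutamine and penicillin/streptomycin, then plated at 6 × 10^5 cells/well and left overnight. Medium was replaced with fresh medium holding vehicle (DMSO) or compound, and cells were incubated 4 h. Whole-cell extract supernatants were protein-normalized by BCA assay. AcTub and α-tubulin were quantified by ELISA against standard curves. Values are fold-change over DMSO, analysed by one-way ANOVA.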

Tubulin (Homo sapiens) [3] = biological target: T1, Tubulin (Homo sapiens); assay: Stabilization of microtubules in human QBI293 cells assessed as fold change in acetylated tubulin levels at 1 uM after 4 hrs by ELISA relative to cevipabulin; format: cell-based
Tubulin (Homo sapiens) [4] = biological target: T1, Tubulin (Homo sapiens); assay: Stabilization of microtubules in human QBI293 cells assessed as fold change in acetylated tubulin levels at 10 uM after 4 hrs by ELISA relative to cevipabulin; format: cell-based
Tubulin (Homo sapiens) [5] = biological target: T1, Tubulin (Homo sapiens); assay: Stabilization of microtubules in human QBI293 cells assessed as fold change in alpha tubulin levels at 1 uM after 4 hrs by ELISA relative to DMSO; format: cell-based; in short: as §1
[6] = n-octanol-water distribution coefficient, log D of the compound at pH 7.4 by shake flask method; format: physicochemical; conditions: n-octanol/water, read-out: logD
In short: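 Distribution coefficient between n-octanol and water at pH 7.4, measured by shake-flask method.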

Tubulin (Homo sapiens) [7] = biological target: T1, Tubulin (Homo sapiens); assay: Stabilization of microtubules in human QBI293 cells assessed as increase in acetylated tubulin levels after 4 hrs by ELISA; format: cell-based
In short: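 QBI293 cells are grown in DMEM with 10% FBS, 2 mM L-glutamine and penicillin/streptomycin, plated at 6 × 10^5 cells/well and incubated overnight. […] Acetyl- and total α-tubulin in whole-cell extract supernatants are measured by ELISA against standard curves, with protein by BCA. Values are fold-change over DMSO; AcTub is also given relative to 100 nM cevipabulin positive control. Significance is by one-way ANOVA.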

Tubulin (Homo sapiens) [8] = biological target: T1, Tubulin (Homo sapiens); assay: Stabilization of microtubules in human QBI293 cells assessed as fold change in acetylated tubulin levels at 1 uM after 4 hrs by ELISA relative to DMSO; format: cell-based; in short: as §1
Tubulin (Homo sapiens) [9] = biological target: T1, Tubulin (Homo sapiens); assay: Stabilization of microtubules in human QBI293 cells assessed as fold change in acetylated tubulin levels at 10 uM after 4 hrs by ELISA relative to DMSO; format: cell-based; in short: as §1
Tubulin (Homo sapiens) [10] = biological target: T1, Tubulin (Homo sapiens); assay: Stabilization of microtubules in human QBI293 cells assessed as decrease in alpha-tubulin levels at 10 uM after 4 hrs by ELISA relative to control; format: cell-based; parameters: scale not given: the % may be the effect or the level left
In short: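 QBI293 cells grown in DMEM with 10% FBS, 2 mM L-glutamine and penicillin/streptomycin, plated at 6 × 10^5 cells/well and left overnight. […] Whole-cell extract supernatants protein-normalised by BCA. Total α-tubulin measured by ELISA against standard curves, reported as fold-change over DMSO-treated cells; one-way ANOVA.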

[11] = Ratio of drug concentration in brain to plasma in CD-1 mouse at 2.5 mg/kg, ip administered as single cassette dosing and measured after 1 hr; format: ADME, organism-based; conditions: read-out: BPR
In short: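 Groups of three female CD-1 mice, 2–3 months old, cassette-dosed i.p. with 2–3 compounds at the same time, each at 2.5 mg/kg in DMSO. Euthanised 1 h after dosing. Brain hemispheres homogenised in 10 mM ammonium acetate pH 5.7 (50% w/v). Plasma from blood collected in EDTA and centrifuged 4,500 × g, 10 min, 4 °C. Compound levels measured in both; brain/plasma ratio reported.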

Primary cortical neuron [12] = assay: Stabilization of microtubules in CD-1 mouse primary cortical neurons assessed as prevention of microtubule collapse by causing increase in acetyl tubulin levels at 10 uM incubated for 8 hrs in presence of phosphatase inhibitor OA by ELISA; format: tissue-based
In short: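 Mouse cortical neurons are plated at 6 × 10^5 cells/well and grown 10 days. […] Acetyl-tubulin in homogenates is measured by ELISA.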

Primary cortical neuron [13] = assay: Stabilization of microtubules in Spargue-Dawley rat primary cortical neurons assessed as prevention of microtubule collapse by causing increase in acetyl tubulin levels at 1 uM incubated for 8 hrs in presence of phosphatase inhibitor OA by fluorescence microscopy analysis; format: tissue-based
In short: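 Rat cortical neurons are grown 10 days on coverslips. They are treated 8 h with or without 15 nM okadaic acid, with or without test compound at 1 µM. Axonal acetyl-tubulin is then assessed by immunostaining.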

[14] = Half life in CD-1 mouse plasma at 5 mg/kg, ip administered as single cassette dosing and measured upto 16 hrs; format: ADME, organism-based
In short: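 CD-1 mice, female, 2–3 months old, three per group, given a single i.p. dose of 5 mg/kg dissolved in DMSO. Brain and plasma sampled over 16 h. Plasma is from blood collected in 0.5 M EDTA and spun 10 min at 4,500 × g, 4 °C. Brain hemispheres are sonicated in 10 mM ammonium acetate pH 5.7 (50% w/v). Compound levels are measured in plasma and brain homogenates.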

Structure (SMILES)	Kp at 1 h [1]	fold change (FC) (Tubulin (Homo sapiens) [2])	fold change (FC) (Tubulin (Homo sapiens) [3])	fold change (FC) (Tubulin (Homo sapiens) [4])	fold change (FC) (Tubulin (Homo sapiens) [5])	logD [6]	Activity (Tubulin (Homo sapiens) [7])	fold change (FC) (Tubulin (Homo sapiens) [8])	fold change (FC) (Tubulin (Homo sapiens) [9])	Activity (Tubulin (Homo sapiens) [10]) [%]	Kp at 1 h [11]	Activity (Primary cortical neuron [12])	Activity (Primary cortical neuron [13])	half-life [14] [h]
Fc1cc(F)c(-c2c(Cl)nc3ncnn3c2N2CCCCCC2)c(F)c1	1.4	0.99	0.45	0.74	0.99	3.38	Dose-dependent effect	4.16	6.87					
CC(Cc1c(-c2c(F)cc(F)cc2F)c(Cl)nc2ncnn12)C(F)(F)F (stereo not drawn)		0.78	0.53	0.53	1.03			2.3	2.29	22				
C[C@@H](Nc1c(-c2c(F)cc(C#N)cc2F)c(Cl)nc2ncnn12)C(C)(C)C						2.35					0.7	Active	Active	1.8
CC(C)[C@@H](C)Nc1c(-c2c(F)cc(F)cc2F)c(Cl)nc2ncnn12	2.7					3.51	Dose-dependent effect						Active	1.1
CC(C)[C@H](Nc1c(-c2c(F)cc(F)cc2F)c(Cl)nc2ncnn12)C(F)(F)F										39				
N#Cc1cc(F)c(-c2c(Cl)nc3ncnn3c2N2CCCCCC2)c(F)c1		0.99	1.04	1.82	0.98	2.12		6.4	11.2		0.7			
CC(C)[C@@H](C)Nc1c(-c2c(F)cc(C#N)cc2F)c(Cl)nc2ncnn12		0.94	0.62	0.69	0.93	2.47		3.8	4.28		0.7			
